Values after ≈ are worked out from the molar mass of the structure shown.
How the values were obtained:
[1] = test system: Amaranthus hypochondriacus; experiment: Phytogrowth-inhibitory activity against Amaranthus hypochondriacus assessed as inhibition of radicle growth at 100 ug/ml incubated in dark at 27 degC measured after 24 hrs; assay type: functional; settings: read-out: GI
Summary of the method: (§1)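 Samples in MeOH-H2O (1:1) were added to Petri dishes and air-dried, giving a final 100 µg/ml. Solvent-only dishes served as negative controls and 2,4-D as positive control. Dishes were kept dark at 27°. Radicle length was read at 24 h for A. leucocarpus and 48 h for E. crus-galli. Results are % of untreated control, 4 replicates × 20 seedlings, with ANOVA/Duncan.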

Echinochloa crus-galli [2] = experiment: Phytogrowth-inhibitory activity against Echinochloa crus-galli assessed as inhibition of radicle growth at 100 ug/ml incubated in dark at 27 degC measured after 48 hrs; assay type: functional; settings: read-out: GI; summary of the method: as §1
Echinochloa crus-galli [3] = experiment: Phytogrowth-inhibitory activity against Echinochloa crus-galli assessed as inhibition of seed germination incubated in dark at 27 degC measured after 48 hrs; assay type: functional, organism-based
Summary of the method: (§2)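 Seeds in Petri dishes with test sample applied in MeOH-H2O (1:1), solvent air-dried before use. Kept in the dark at 27°: 24 h for Amaranthus, 48 h for E. crus-galli. Germination percentage and radicle length scored. Controls: 2,4-D positive, solvent-only negative. Germination IC50 from linear regression; radicle-growth IC50 from probit analysis.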

[4] = test system: Amaranthus hypochondriacus; experiment: Phytogrowth-inhibitory activity against Amaranthus hypochondriacus assessed as inhibition of seed germination incubated in dark at 27 degC measured after 24 hrs; assay type: functional, organism-based; summary of the method: as §2
Echinochloa crus-galli [5] = experiment: Phytogrowth-inhibitory activity against Echinochloa crus-galli assessed as inhibition of radicle growth incubated in dark at 27 degC measured after 48 hrs; assay type: functional, organism-based; summary of the method: as §2
[6] = test system: Amaranthus hypochondriacus; experiment: Phytogrowth-inhibitory activity against Amaranthus hypochondriacus assessed as inhibition of radicle growth incubated in dark at 27 degC measured after 24 hrs; assay type: functional, organism-based; summary of the method: as §2
Echinochloa crus-galli [7] = experiment: Stimulation of Echinochloa crus-galli radicle growth at 1 ug/ml incubated in dark at 27 degC measured after 48 hrs relative to control; assay type: functional
Summary of the method: (§3)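 Petri-dish seed assay at 1 µg/ml, with sample in MeOH-H2O (1:1) air-dried before seeding. Held in the dark at 27° and scored at 24 h (Amaranthus) or 48 h (E. crus-galli). Radicle growth expressed relative to untreated controls.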

[8] = test system: Amaranthus hypochondriacus; experiment: Stimulation of Amaranthus hypochondriacus radicle growth at 1 ug/ml incubated in dark at 27 degC measured after 24 hrs relative to control; assay type: functional; summary of the method: as §3
Staphylococcus aureus = experiment: Antibacterial activity against Staphylococcus aureus ATCC 25923 by agar diffusion technique; assay type: functional
[9] = Toxicity in brine shrimp assessed as lethality; assay type: organism-based; settings: artemia, in vivo
A-431 = experiment: Cytotoxicity against human A431 cells; assay type: functional; settings: read-out: ED50 (the source's name)
Summary of the method: (§4)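 Cell lines obtained from ATCC and tested in vitro following an earlier cytotoxicity protocol. The value is reported as ED50.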

[10] = Cytotoxicity against human BC1 cells; assay type: functional; settings: read-out: ED50 (the source's name)
Summary of the method: (§5)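 Cell lines established from primary human tumors at a university surgical oncology division and tested in vitro following an earlier cytotoxicity protocol. The value is reported as ED50.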

Col2 = experiment: Cytotoxicity against human Col2 cells; assay type: functional; settings: read-out: ED50 (the source's name); summary of the method: as §5
HT-1080 = experiment: Cytotoxicity against human HT1080 cells; assay type: functional; settings: read-out: ED50 (the source's name); summary of the method: as §4
KB = experiment: Cytotoxicity against human KB cells; assay type: functional; settings: read-out: ED50 (the source's name); summary of the method: as §4
[11] = Cytotoxicity against drug-resistant human KBV1 cells; assay type: functional; settings: KB-V1, read-out: ED50 (the source's name)
LNCaP = experiment: Cytotoxicity against human LNCAP cells; assay type: functional; settings: read-out: ED50 (the source's name); summary of the method: as §4
Lu1 = experiment: Cytotoxicity against human Lu1 cells; assay type: functional; settings: read-out: ED50 (the source's name); summary of the method: as §5
SK-MEL-2 = experiment: Cytotoxicity against human SK-MEL-2 cells; assay type: functional; settings: read-out: ED50 (the source's name); summary of the method: as §5
ZR-75-1 = experiment: Cytotoxicity against human ZR-75-1 cells; assay type: functional; settings: read-out: ED50 (the source's name); summary of the method: as §4
P388 = experiment: Cytotoxicity against mouse P388 cells; assay type: functional; settings: read-out: ED50 (the source's name); summary of the method: as §4
[12] = (§6) Displacement of [3H]PDBu from protein kinase C in calf brain homogenate by scintillation counting; assay type: tissue-based, Bos taurus
Summary of the method: (§7)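 Incubation mix contained 50 mM Tris/HCl (pH 7.4), 1 mM CaCl2, 39.2 nM [3H]PDBu, 50 µg/ml calf brain homogenate as the protein kinase C source, and compound in DMSO. Tubes ran 1 h at ambient temperature, then were filtered onto glass fiber and counted. Nonspecific binding was taken as the part not displaced by 100-fold excess unlabelled PDBu. Curve used five-fold dilutions from 200 to 0.32 µg/ml, 4 replicates.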

Bos taurus = organism: Bos taurus; experiment: as §6; assay type: tissue-based; summary of the method: as §7

Compound `CCCCC[C@H]1CCCCCCCCCC(=O)O[C@H]2[C@H](O)[C@@H](CO)O[C@@H](O[C@H]3[C@H](O1)O[C@H](C)[C@H](O)[C@@H]3O)[C@@H]2O[C@@H]1O[C@@H](C)[C@H](OC(=O)[C@@H](C)CC)[C@@H](O[C@@H]2O[C@@H](C)[C@H](O)[C@@H](O)[C@H]2O)[C@H]1OC(=O)[C@@H](C)CC` [TRICOLORIN A] has an inhibition of growth at 100 µg/mL [1] of 68.3%, an inhibition of growth at 100 µg/mL (Echinochloa crus-galli [2]) of 78.8% and an IC50 (Echinochloa crus-galli [3]) of 36.9 µg/mL (≈ 36.1 µM). For the same compound, the IC50 [4] was 152 µg/mL (≈ 149 µM), the Activity (Echinochloa crus-galli [5]) was “Dose-dependent effect” and the IC50 (Echinochloa crus-galli [5]) was 12.6 µg/mL (≈ 12.3 µM). For the same compound, the Activity [6] was “Dose-dependent effect”, the IC50 [6] was 37 µg/mL (≈ 36.2 µM) and the Activity (Echinochloa crus-galli [7]) was 4%. It also gave an Activity [8] of 4%, an MIC (Staphylococcus aureus) of 1.8 µg/mL (≈ 1.76 µM) and an LC50 [9] of 18.2 µg/mL (≈ 17.8 µM). It also gave an EC50 (A-431) of 10.3 µg/mL (≈ 10.1 µM), an EC50 [10] of 2.2 µg/mL (≈ 2.15 µM) and an EC50 (Col2) of 8.9 µg/mL (≈ 8.7 µM). For the same compound, the EC50 (HT-1080) was 6.3 µg/mL (≈ 6.16 µM), the EC50 (KB) was over 20 µg/mL and the EC50 [11] was over 20 µg/mL. It also gave an EC50 (LNCaP) of 5.8 µg/mL (≈ 5.67 µM), an EC50 (Lu1) of 5.5 µg/mL (≈ 5.38 µM) and an EC50 (SK-MEL-2) of 7.6 µg/mL (≈ 7.43 µM). It also gave an EC50 (ZR-75-1) of 8.1 µg/mL (≈ 7.92 µM), an EC50 (P388) of 2.2 µg/mL (≈ 2.15 µM) and an IC50 [12] of 44.1 µg/mL (≈ 43.1 µM). For the same compound, the Activity (Bos taurus) was “Dose-dependent effect”.

With `O=C(O)COc1ccc(Cl)cc1Cl` [2,4-DICHLOROPHENOXYACETIC ACID] the Activity (Echinochloa crus-galli [7]) was 4% and the Activity [8] was 4%.
